In the library only some 2.6% were active in any assay of this set; here they are far more common.
ASAP1 GAP inh – inhibitors of human ASAP1 ArfGAP activity; Q9ULH1; inhibition, % at 16.5 µM; AID 624377; ASAP1-stimulated ARF1 GTP hydrolysis, GDP FP detection; 360,000 compounds, 0.19% hits; in the data active = inhibition above about 25%;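 also: 0% = vehicle with enzyme and substrate and 100% = no enzyme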
Target sequence (Q9ULH1 325-724 limits assumed): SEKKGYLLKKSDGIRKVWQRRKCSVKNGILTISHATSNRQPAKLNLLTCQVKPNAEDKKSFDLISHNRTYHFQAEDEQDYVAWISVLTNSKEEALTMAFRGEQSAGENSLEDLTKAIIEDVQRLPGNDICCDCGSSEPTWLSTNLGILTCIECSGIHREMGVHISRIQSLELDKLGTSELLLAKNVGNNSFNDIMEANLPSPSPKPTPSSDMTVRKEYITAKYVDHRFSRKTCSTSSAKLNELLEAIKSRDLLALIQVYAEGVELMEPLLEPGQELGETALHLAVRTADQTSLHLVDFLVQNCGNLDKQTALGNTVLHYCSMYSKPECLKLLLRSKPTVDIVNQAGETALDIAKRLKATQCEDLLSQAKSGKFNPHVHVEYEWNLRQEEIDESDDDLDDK
ARFGAP1 inhibitor – inhibits rat ARF GTPase activating protein 1 | inhibition, % at 16.5 µM | Arfgap1-stimulated ARF1 GTP hydrolysis, GDP FP detection | 360,000 compounds, 0.26% hits;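 active = inhibition above a per-plate limit, mean inhibition of low control wells plus 3 SD, cut at about 25% in these data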;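 also: 0% = DMSO wells with enzyme and 100% = wells lacking Arfgap1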
Target sequence (Q62848 1-136 limits assumed): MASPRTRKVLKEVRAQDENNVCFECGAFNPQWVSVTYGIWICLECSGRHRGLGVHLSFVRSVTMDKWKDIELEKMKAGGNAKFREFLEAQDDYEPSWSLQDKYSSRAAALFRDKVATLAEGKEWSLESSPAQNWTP
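Material: rat Arfgap1 catalytic domain, aa 1-136; also added: human ARF1(Δ1-17)-GTP substrate; compound dosing: one concentration, 16.5 µM, DMSO 1.26%; incubation: GTP hydrolysis reaction 2 h at 25 °C; measured by: Tracer-displacement fluorescence polarization with EDTA stop, 620/688 nm; evaluation: % inhibition from polarization; repeats: one replicate per compound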
esBAF inh – blocks esBAF chromatin remodeling in mouse ES cells. reporter increase, % at 12.5 µM. 350,000 compounds, 2% hits. Bmi1-luciferase knock-in reporter, 24 h; 100% = twice the neutral-well signal; in the data active = activation above about 40%;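 also: 0% = median of the plate's neutral control wells and 100% = double that signal; a rise in the Bmi1 reporter signal indicates esBAF inhibition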
SMARCA2 act – SMARCA2 function activation, primary screen. MG213 cells, MMTV-luciferase reporter, dexamethasone, overnight. activation, % at 9.1 µM. 370,000 compounds, 1% hits; in the data active = activation above about 7.8%;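 also: 0% = vehicle wells and 100% = reference activator wells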
Starred values were filed as active, the others as inactive; · = no result shown.

SMILES | ASAP1 GAP inh | ARFGAP1 inhibitor | esBAF inh | SMARCA2 act
O=C(Cc1ccccn1)NCC[C@H]1CC[C@H](NC(=O)c2ccccc2F)[C@@H](CO)O1 | · | · | 1 | ·
CCCCC(=O)/C=C/n1c(=S)oc2ccccc21 | -11 | -3 | 65* | 3
COc1ccccc1Cc1c(-c2cccc(Cl)c2)nc2ccc(Br)cn12 | -4 | -10 | 42* | 3
CCc1cc(CNC(=O)c2cc(COc3ccc(C)nc3)on2)on1 | -3 | -6 | 60* | 2
COc1ccc(S(=O)(=O)Nc2ccc3c(c2)[C@H]2C[C@H](CC(=O)O)O[C@@H](CO)[C@H]2O3)cc1 | · | · | -1 | ·
O=[N+]([O-])c1ccc(-c2ccc(/C=N/Nc3nc(N4CCCCC4)nc(N4CCCCC4)n3)o2)cc1 | -18 | 3 | · | -3
O=C(C[C@H]1C[C@@H]2c3cc(NC(=O)c4cccnc4)ccc3O[C@@H]2[C@H](CO)O1)NCc1cccc(F)c1 | · | · | -2 | ·
c1ccc2c(N3CCCCC3)nc(N3CCCCC3)nc2c1 | 10 | -4 | · | -1
C/C(=N\Nc1cccc([N+](=O)[O-])c1)c1cc(F)ccc1O | 5 | 2 | · | 7
COc1ccccc1/C=N/NC(=O)CN(C1=NS(=O)(=O)c2ccccc21)c1ccccc1 | 8 | 40* | · | -3
C[C@H](CO)N1C[C@H](C)[C@@H](CN(C)C(=O)Nc2ccc(F)cc2)Oc2c(NC(=O)C3CCCCC3)cccc2C1=O | · | · | 0 | ·
CCCn1cnc2c(cnn2-c2ccc(F)cc2)c1=O | -1 | 1 | 52* | -2
CCOC(=O)c1ccc(N=NN(C)C)cc1 | 1 | -4 | · | 0
O=[N+]([O-])c1ccccc1N/N=C/c1cccc(O)c1O | -6 | 3 | -3 | 0
Cc1c(N2C(=O)/C(=C\C3CC=CCC3)SC2=S)c(=O)n(-c2ccccc2)n1C (configuration not stated) | 5 | 10 | 44* | 1
COC(=O)c1ccc(COc2ccc(C)c(C)c2)o1 | 9 | 5 | 58* | 2
CN(C(=O)CSc1ncnc2sccc12)C1CCCCC1 | 5 | 10 | 75* | 6
NC(=O)CSc1nc(N)c2c3c(sc2n1)CCCCC3 | 9 | 8 | 55* | 4
C[C@@H]1CN([C@H](C)CO)C(=O)c2cc(C#CC3CCCC3)cnc2O[C@@H]1CN(C)C(=O)Nc1ccccc1 | · | · | -2 | ·
Cc1cc(N2CCN(C)CC2)nc2ccc(NC(=S)NCCCN3CCc4ccccc4C3)cc12 | 8 | 4 | · | -1
COc1ccc(NC(=O)C2CC(=O)N/C(=N/N=C/c3ccco3)S2)cc1 (configuration not stated) | -4 | 4 | · | -4
CCOC(=O)c1nn(-c2ccc([N+](=O)[O-])cc2)cc1O | 2 | -1 | 27 | 7
O=C(Nc1ccc2nc(-c3ccccc3)[nH]c2c1)c1ccco1 | 3 | -4 | 54* | 5
NS(=O)(=O)c1ccc(NC(=O)CN2CCN(Cc3ccccc3)CC2)cc1 | 0 | -6 | 3 | 0
O=C([C@H]1N[C@H]2c3ccc(-c4ccc(F)cc4)c(=O)n3C[C@H]2[C@@H]1CO)N1CCc2ccccc2C1 | · | · | -1 | ·
SMILES | ASAP1 GAP inh | ARFGAP1 inhibitor | esBAF inh | SMARCA2 act
O=C(Nc1ccc(Oc2ccccc2)cc1)c1csc(COCCO)n1 | 0 | 4 | 35 | -8
C/C(=N\NC(=O)COc1ccccc1[N+](=O)[O-])c1cccs1 | 1 | 4 | 53* | 4
COc1ccc(-c2cn(Cc3ccc(C(N)=O)cc3)c(-c3ccncc3)n2)cc1 | 5 | 9 | 76* | 3
Cc1nn(-c2ccc(F)cc2)c2sc(C(=O)N3CCCCCC3)cc12 | -7 | -5 | 64* | 1
CCc1cc2c(=O)c(-c3nc4ccccc4[nH]3)coc2cc1OC(=O)N1CCOCC1 | -3 | 2 | 68* | 1
Clc1ccccc1OCc1nnc(-c2ccccc2Br)o1 | 2 | -5 | 115* | 4
C[C@@H]1CN([C@@H](C)CO)S(=O)(=O)c2ccc(C#C[C@@H](C)O)cc2O[C@@H]1CN(C)C(=O)c1ccccc1 | · | · | 4 | ·
Nc1ccccc1SC1CC(=O)N(c2ccc3c(c2)OCCO3)C1=O (configuration not stated) | -3 | 3 | · | 3
N/C(=N\OC(=O)Cc1cccs1)c1cccc([N+](=O)[O-])c1 | 17 | 11 | 34 | -2
O=C(/C=C/Nc1cccc(F)c1)c1ccco1 | -4 | 2 | 45* | 5
N#Cc1c(NC(=O)c2ccco2)sc2c1CCC2 | 2 | -11 | 54* | 3
C[C@H](CO)N1C[C@H](C)[C@H](CN(C)CC2CC2)Oc2ccc(NC(=O)CCCCCC(=O)Nc3ccccc3N)cc2C1=O | · | · | -7 | ·
CN(C)CC(=O)N[C@H]1C=C[C@@H](CC(=O)NCc2ccccc2F)O[C@@H]1CO | · | · | -1 | ·
O=C(Nc1cccc(/C=C/c2ccccn2)c1)c1ccc(-n2cncn2)c([N+](=O)[O-])c1 | 12 | 8 | 44* | 0
COc1ccc(CNC(=O)Nc2ccccc2)cc1 | 0 | 7 | 29 | 2
O=C(CN(C(=O)c1csnn1)c1ccc(F)cc1)NCc1ccc2c(c1)OCO2 | -9 | 4 | 50* | 0
CC(=O)c1ccc(N2CCN(C(=S)NCc3ccco3)CC2)cc1 | 1 | 5 | 1 | -3
O=C(c1cccs1)N1CCN(Cc2ccccc2)CC1 | 3 | -9 | · | -2
CCCC(=O)Nc1ccc2c(c1)OC[C@@H](C)N(Cc1cc(-c3ccccc3)on1)C[C@@H](C)[C@H](OC)CN(C)C2=O | · | · | -2 | ·
Cc1ccc(-c2nc3cc(Cl)ccc3o2)cc1 | 11 | 7 | 4 | 1
COCC1CCN(C(=O)c2ccc3oc(Cc4ccc(Cl)cc4)nc3c2)C1 (configuration not stated) | -5 | 10 | 9 | 0
COc1ccc(NC(=O)N(C)C[C@H]2Oc3cc(C#CCN(C)C)ccc3S(=O)(=O)N([C@H](C)CO)C[C@@H]2C)cc1 | · | · | -1 | ·
O=[N+]([O-])c1ccccc1-c1cc(-c2ccccc2O)n[nH]1 | 17 | 15 | 55* | 3
CCOC(=O)c1c(C)[nH]c(N=Nc2cccc(OC)c2)c1C | -8 | -3 | 66* | 0
Nc1nc(-c2ccc3ccccc3c2)cs1 | 0 | 6 | · | 2
SMILES | ASAP1 GAP inh | ARFGAP1 inhibitor | esBAF inh | SMARCA2 act
CCCNC(=O)N(C)C[C@@H]1Oc2cc(C#CC(C)(C)O)ccc2S(=O)(=O)N([C@@H](C)CO)C[C@H]1C | · | · | -27 | ·
O=C(C[C@H]1C=C[C@@H](NC(=O)c2ccccc2)[C@H](CO)O1)NCCc1ccncc1 | · | · | 2 | ·
COc1ccc(NC(=O)N(C)C[C@H]2Oc3ccc(NS(=O)(=O)c4ccc(OC)cc4)cc3C(=O)N([C@@H](C)CO)C[C@H]2C)cc1 | · | · | -5 | ·
C/C(=N\NC(=O)c1ccccn1)C12CC3CC(CC(C3)C1)C2 | -6 | 4 | 49* | 5
CSc1ccc(/C=N/NC(=O)c2ccccc2Cl)cc1 | -10 | -11 | 79* | 3
O=C(NC1CCCCC1)C(=O)c1c[nH]c2ccccc12 | -20 | 2 | 45* | 2
O=C1CCCN1CCC(=O)N1CCCC(CO)(Cc2ccccc2)C1 (configuration not stated) | -5 | 12 | 63* | 5

Source: PubChem (several laboratories)
